For orientation: inhibition means the relative decrease from the control value, in per cent.

The subject of data set [1] is Escherichia coli. The data set can be described thus: Antibacterial activity against Escherichia coli K12 assessed as bacterial growth inhibition at 32 ug/ml measured after 16 hrs by broth microdilution method. Type of data set: functional, organism-based. The conditions noted are these: K-12. The gist of the method:
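Broth microdilution in Mueller Hinton broth, triplicate. Direct colony suspension at 1.5 x 10^8 CFU/mL diluted to ~10^5 CFU/mL. Serial dilutions made from DMSO stocks at 1 mg/mL; vancomycin positive control, blank medium negative control. Incubated 16 h at optimum temperature. MIC is the lowest concentration without visible growth at 600 nm; mean of triplicate determinations.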
Background: Broth dilution looks for growth in wells or tubes with falling amounts of substance.

A short description of data set [2]: Intrinsic clearance in human liver microsomes at 1 ug/ml measured per mg protein up to 60 mins by LC-MS/MS analysis. Type of data set: ADME, Microsome. The conditions noted are these: microsomes, 1 h. The gist of the method:
(§1)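 Human liver microsomes (1.0 mg/mL protein) in 100 mM phosphate pH 7.4 with 10 mM MgCl2 and 2 mM NADPH, preincubated 10 min at 37 °C. Reaction started with compound at 1 μg/mL. Sampled at 0, 5, 15, 20, 30, 45 and 60 min and quenched in methanol with internal standard. Controls: no NADPH (negative), testosterone (positive). Analysed by LC-MS/MS, triplicate.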

Data set [3] is described as follows: Activation of recombinant mouse C-terminal 6xHis-tagged ClpP expressed in Escherichia coli assessed as induction of casein degradation at 0.1 to 1 uM using FITC-labelled casein as substrate pretreated with enzyme for 30 mins followed by substrate addition and measured every 3 mins for 3 hrs in absence of AAA+ chaperone by fluorescence based tecan-plate reader assay. The gist of the method: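 Recombinant C-terminal His6-tagged ClpP, expressed in a clpAPX-null E. coli strain and purified (mammalian ClpP without mitochondrial signal, codon-optimized). ClpP at 1 or 0.1 μM (E. coli), 1 μM (human, mouse) or 6 μM (chlamydial ClpP1 and ClpP2) preincubated with compound or DMSO, 30 min, 32 °C, in HEPES pH 7.6/KCl/MgCl2/DTT/glycerol buffer. 20 μM FITC-casein then added. Fluorescence (ex 490/em 525 nm) read every 3 min for 3 h. At least three runs on at least two protein preparations.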

Data set [4] in a line: Stability of the compound in simulated gastric fluid at 50 uM and pH 1.2 at 37 degree C measured up to 120 mins by HPLC-ESI/MS analysis. The conditions noted are these: simulated gi fluid, pH 1.2, 2 h.
Data set [5] is described as follows: Hepatic intrinsic clearance in human liver microsomes at 1 ug/ml measured per kg body weight up to 60 mins by LC-MS/MS analysis. In kind it is ADME, Microsome. To be noted: 1 h.
The nature of data set [6]: Drug metabolism in human liver microsomes assessed as amount of drug modified at 1 ug/ml […] in presence of NADPH by LC-MS/MS analysis. To be noted: read-out: Drug metabolism. Type of data set: ADME, Microsome.
Data set [7] in a line: Stability of compound in mouse pre-heated plasma at 50 uM incubated up to 120 mins by HPLC-ESI/MS analysis. In kind it is ADME, cell-free. The conditions noted are these: 2 h. Put shortly: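 Compounds from 2.5 mM DMSO stocks incubated at 50 μM final in mouse plasma diluted to 80% with PBS, preheated, 37 °C, shaking. Sampled at 0, 15, 30, 60, 90 and 120 min and quenched with cold acetonitrile. Centrifuged; supernatant analysed by HPLC-ESI-MS. Peak area reported relative to time zero. Enalapril positive control; triplicate.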

The nature of data set [8]: Mutagenicity in Drosophila melanogaster somatic cells assessed as frequency of clone formation in HB crosses at 0.25 to 1 mM by SMART assay. Type of data set: ADME. To be noted: 1000 µM. Put shortly: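 Drosophila SMART wing-spot assay, ST and HB crosses. Third-instar larvae (72 ± 4 h) placed on hydrated instant mashed potato medium containing compound at 0.25, 0.5 or 1.0 mM final. Negative control: water with 1% Tween-80 and 3% ethanol. Statistics by Frei and Würgler two-sided U test, P≤0.05.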

Data set [9] relates to Escherichia coli. Put plainly: Antibacterial activity against Escherichia coli ATCC 25922 assessed as bacterial growth inhibition at 32 ug/ml measured after 16 hrs by broth microdilution method. In kind it is functional, organism-based.
Data set [10] in a line: Stability of compound in human liver microsomes at 1 ug/ml measured up to 60 mins in absence of NADPH by LC-MS/MS analysis. To be noted: 1 h. Type of data set: ADME, Microsome. The gist of the method: as §1
(In general: Liver microsomes are a subcellular fraction often used to study metabolism.)

For data set [11], the system named is Acinetobacter baumannii. The data set can be described thus: Antibacterial activity against Acinetobacter baumannii ATCC 19606 assessed as bacterial growth inhibition at 32 ug/ml measured after 16 hrs by broth microdilution method. In kind it is functional, organism-based. The conditions noted are these: ATCC 19606 = CIP 70.34 = JCM 6841.
Data set [12] has as its system HEp-2. Put plainly: Toxicity in human Hep2 cells infected with Chlamydia trachomatis Serovar LGV-L2 at 100 ug/ml treated at 8 hrs post-infection and 24 hrs later re-infecting fresh Hep2 cells monolayer with infected cells and measured at 24 hrs post re-infection by immunofluorescence staining based microscopy analysis. In kind it is cell-based.
For data set [13], the system named is Chlamydia trachomatis. Put plainly: Anti-chlamydial activity against Chlamydia trachomatis Serovar LGV-L2 infected in Hep2 cells assessed as reduction in chlamydial growth by measuring decrease in inclusion forming units at 5.2 to 50 ug/ml treated at 8 hrs post-infection and 24 hrs later re-infecting fresh Hep2 cells monolayer with infected cells and measured at 24 hrs post re-infection by immunofluorescence staining based microscopy analysis. Type of data set: functional, organism-based. The gist of the method:
(§2)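 HEp-2 cells in DMEM with 10% FBS, infected with C. trachomatis L2 at MOI 1. Compounds added 8 hpi in triplicate; DMSO stocks at 50 mg/mL. At 24 hpi lysates collected in sucrose storage medium, frozen at −80 °C, and used to infect fresh HEp-2 monolayers in 10-fold dilutions. After 24 h, stained with goat anti-MOMP and Alexa488 secondary. Inclusions counted in 15 fields at 20x; IFU = mean count per field corrected for dilution.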

Data set [14] has as its system Chlamydia trachomatis. The data set can be described thus: Inhibition of recombinant Chlamydia trachomatis Serovar LGV-L2 C-terminal 6xhis-tagged ClpP1/ClpP2 dimer expressed in Escherichia coli at 0.1 to 1 uM by […] fluorescent peptide assay.
For data set [15], the system named is Chlamydia trachomatis. Put plainly: Activation of recombinant Chlamydia trachomatis Serovar LGV-L2 C-terminal 6xhis-tagged ClpP1/ClpP2 dimer expressed in Escherichia coli assessed as induction of casein degradation at 0.1 to 1 uM using FITC-labelled casein as substrate pretreated with enzyme for 30 mins followed by substrate addition and measured every 3 mins for 3 hrs in presence of AAA+ chaperone by fluorescence based tecan-plate reader assay.

For data set [16], the system named is Chlamydia trachomatis. Put plainly: Anti-chlamydial activity against Chlamydia trachomatis Serovar LGV-L2 infected in Hep2 cells assessed as reduction in chlamydial inclusion growth by measuring appearance of small and irregular inclusions at 12.5 ug/ml treated at 8 hrs post-infection and 24 hrs later re-infecting fresh Hep2 cells monolayer with infected cells and measured at 24 hrs post re-infection by immunofluorescence staining based microscopy analysis relative to control. In kind it is functional. The conditions noted are these: Serovar LGV-L2, HEp-2. The gist of the method:
as §2

Active and inactive are the calls of the source. The rule behind the calls is not given here.

In the case of `CC(C)(C(=O)NCCCc1ccccc1)S(=O)(=O)c1ccc(C(F)(F)F)cc1`, the inhibition result in data set [1], in data set [9] and in data set [11] was “inactive” each time. In addition, the microsomal intrinsic clearance in data set [2] was 113.09 µL/min. The Activity entry in data set [3] is listed as “Active”; in data set [8], “Non-Toxic”. For the same compound, the Stability entry in data set [4], in data set [7] and in data set [10] was “Stable” each time. In data set [5], this compound registered a CLH of 891 mL/min/kg. For the same compound, the metabolised at 10 min, 1 ug/ml in data set [6] stood at 90%.

Regarding `CC(C)(C(=O)N1CCN(Cc2ccc(Cl)cc2)CC1)S(=O)(=O)c1ccc(C(F)(F)F)cn1`, the inhibition entry in [1], in data set [14], in data set [9] and in data set [11] was “inactive” throughout. Further, the Activity entry in [12] is “Non-Toxic”; in data set [3] it was “Not Active”; in data set [8] it was “Non-Toxic”. For the same compound, the inhibition result in data set [13] is “Active”. The Stability result in data set [4], in data set [7] and in data set [10] was “Stable” each time. Besides, the metabolised at 10 min, 1 ug/ml in data set [6] worked out at 90%. In addition, the result in [15] was inactive. For the same compound, the inhibition at 12.5 µg/mL in data set [16] stood at 60%.

Source of the values: ChEMBL document CHEMBL4342502, “Synthesis and Antichlamydial Activity of Molecules Based on Dysregulators of Cylindrical Proteases” (J Med Chem, 2020).
